Measurements from different studies.
Protocols differ between the studies behind these lines.
Target: Serine/threonine-protein kinase MRCK alpha (CDC42BPA, Homo sapiens, UniProt Q5VT25)

CCC(=N\O)/C(C)=C/c1ccc(F)cc1
remaining binding (cell-free assay, competition with immobilised ligand; 1 µM): 100%

c1cnn2ncc(-c3ccnc(N4CCC45COC5)n3)c2c1
remaining binding (binding; 1 µM): 100%

CN1CCN(c2cnc3c(C4CCN(C(=O)c5ccc(OC(F)(F)F)cc5N)CC4)ncnc3c2)CC1
remaining binding (cell-free assay, competition with immobilised ligand; 1 µM): 100%

N[C@@H]1CCN(c2nccc(-c3cnn4ncccc34)n2)C1
remaining binding (binding; 1 µM): 100%

Cc1cc(-n2nc(Cc3cc(F)cc(C(F)(F)F)c3)nc2C)ccc1C(N)=O
remaining binding (cell-free assay, competition with immobilised ligand; 1 µM): 100%

O=C(NCCCN1CCOCC1)c1ccc(Nc2nccc(-c3cc4ccccc4s3)n2)cc1
remaining binding (binding, competition with immobilised ligand; 1 µM): 72%

Cc1cc(NC(=O)c2cccc(S(F)(F)(F)(F)F)c2)cc(-n2ccn3nc(-c4cccnc4)cc23)c1
remaining binding (cell-free assay, competition with immobilised ligand; 1 µM): 88.5%

COc1ccnn2ncc(-c3ccnc(N(C)C)n3)c12
remaining binding (binding; 1 µM): 100%

FC(F)(F)Oc1cccc(-c2cnc3ccc(-c4ccncc4)nn23)c1
remaining binding (cell-free assay, competition with immobilised ligand; 5 µM): 69%

O=C(NCC1CCOCC1)c1n[nH]cc1NC(=O)c1c(F)cccc1F
remaining binding (binding, competition with immobilised ligand; 1 µM): 100%

O=C(c1ccc(Nc2nccc(-c3cc4ccccc4s3)n2)cc1)N1CCC(N2CCCC2)CC1
remaining binding (binding, competition with immobilised ligand; 1 µM): 65%

F[C@@H]1CCN(c2nccc(-c3cnn4ncccc34)n2)C1
remaining binding (binding; 1 µM): 100%

C=CC(=O)N1CCC(C(=O)NCC(=O)N2CCN(c3nc(-c4cnc(N)nc4C(F)F)nc(N4CCOCC4)n3)CC2)CC1
remaining binding (binding, competition with immobilised ligand; 1 µM): 100%

CCN1CCN(Cc2ccc(C(=O)Nc3ccc(C)c(Oc4ccc5c(c4)CC(=O)N5)c3)cc2C(F)(F)F)CC1
remaining binding (binding, competition with immobilised ligand; 1 µM): 100%

C[C@@H](c1ccc(-n2cnc3c(N)ncnc32)cc1)N1CCc2nn(C)c(Cc3ccccc3)c2C1=O
remaining binding (binding, competition with immobilised ligand; 0.1 µM): 91%

NS(=O)(=O)c1cc(NC(=O)Cc2ccccc2)ccc1Oc1cccc(Cl)c1
remaining binding (cell-free assay, competition with immobilised ligand; 1 µM): 91%

Cc1cnn2ncc(-c3ccnc(N(C)C)n3)c2c1
remaining binding (binding; 1 µM): 87%

CNC(=O)[C@@H]1CC[C@@H](n2c(-c3ccc4cnccc4c3)nc3ccc(C(=O)NCc4cccc(C(N)=O)c4)cc32)C1
remaining binding (binding, competition with immobilised ligand; 1 µM): 100%

O=C(Nc1cccnn1)N1CCC(=Cc2cccc(Oc3ccc(C(F)(F)F)cn3)c2)CC1
remaining binding (cell-free assay, competition with immobilised ligand; 1 µM): 95%

C[C@H]1CCN(c2nccc(-c3cnn4ncccc34)n2)C1
remaining binding (binding; 1 µM): 98%

COc1cc(-c2cn(C3CCc4c(F)cccc4N(CC(F)(F)F)C3=O)nn2)ccc1-n1cnc(C)c1 (stereo not shown)
remaining binding (cell-free assay, competition with immobilised ligand; 1 µM): 100%

O=C(c1ccc(Nc2ncc(Cl)c(-c3ccc(Cl)s3)n2)cc1)N1CCC(N2CCCC2)CC1
remaining binding (binding, competition with immobilised ligand; 1 µM): 53%
